Screens: PubChem, several laboratories
Rows were chosen to be rich in hits. Some 2.3% of all compounds tested hit in one or more screens of this group.
TPT1 inhibitor: C. albicans TPT1 enzyme inhibition | recombinant caTPT1, FP RNA substrate dephosphorylation | inhibition, % at 5 µM | actives 0.81% (n = 300,000);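 active means inhibition above the mean of all tested compounds plus 3 SD, set per screening campaign, cut at about 24% in these data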;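 further: plate controls were DMSO alone for no effect and ferristatin control at 100 nM for full effect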
Rpn11 block: blocks the human proteasome subunit Rpn11. O00487. human 26S proteasome, Ub4-pepOG fluorescence polarization; 20S core pre-blocked with epoxomicin. calls only at 20 µM. actives 0.59% (n = 360,000);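 active means inhibition at 20 µM, scaled to each plate's controls, above about 33%, limit read from the data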
Target sequence (O00487 whole entry, looked up): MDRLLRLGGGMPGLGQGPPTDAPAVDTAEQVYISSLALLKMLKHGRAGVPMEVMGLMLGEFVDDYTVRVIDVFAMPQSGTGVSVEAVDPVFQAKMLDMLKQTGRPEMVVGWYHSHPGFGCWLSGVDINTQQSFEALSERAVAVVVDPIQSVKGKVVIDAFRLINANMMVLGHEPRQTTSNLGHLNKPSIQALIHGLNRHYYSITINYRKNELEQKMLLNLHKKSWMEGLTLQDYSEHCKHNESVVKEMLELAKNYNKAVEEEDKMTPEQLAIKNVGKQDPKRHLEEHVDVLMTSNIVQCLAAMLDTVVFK
CRFR2-BP antag: antagonists of CRF-binding protein/CRF-R2 receptor complex; AID 588475; HEK293 CRF-R2/CRF-BP, CRF-induced calcium fluorescence; actives 0.59% (n = 350,000); inhibition, % at 11.8 µM;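 active means inhibition of the ligand-induced calcium signal above about 50% at the single tested concentration, limit read from the data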
CRFBP-R2 agonist: agonists of human CRF-binding protein/CRF-R2 receptor complex. activation, % at 13.2 µM. HEK293 CRF-R2/CRF-BP, calcium dye fluorescence (FLIPR); percent of saturating CRF peptide response. actives 0.46% (n = 350,000);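 active means activation of at least 50%, plus an integration ratio under a set limit after plate pattern correction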;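 further: plate controls were neutral control wells without compound for no effect and CRF at EC100 for full effect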
HNF4A DNA FP: change in binding of human HNF4 alpha to DNA. P41235. HNF4a-FITC DNA binding, fluorescence polarization, 1 h. activity change, % at 10 µM. actives 0.3% (n = 360,000); in the data active means activity change above about 30%, passing the limit was not always enough
CSN deneddyl inh: inhibitors of human CSN-mediated cullin deneddylation; inhibition, % at 12.5 µM; Purified CSN, SCF-Nedd8-OG deneddylation, fluorescence polarization; actives 0.38% (n = 360,000);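 active means pattern-corrected inhibition above about 35%, with an unprinted fluorescence ratio check between 0.5 and 1.5, limit read from the data, passing the limit was not always enough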;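 further: 0% = enzyme with substrate and 100% = substrate without enzyme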
Target sequence (Q92905 whole entry, looked up, one chain of several): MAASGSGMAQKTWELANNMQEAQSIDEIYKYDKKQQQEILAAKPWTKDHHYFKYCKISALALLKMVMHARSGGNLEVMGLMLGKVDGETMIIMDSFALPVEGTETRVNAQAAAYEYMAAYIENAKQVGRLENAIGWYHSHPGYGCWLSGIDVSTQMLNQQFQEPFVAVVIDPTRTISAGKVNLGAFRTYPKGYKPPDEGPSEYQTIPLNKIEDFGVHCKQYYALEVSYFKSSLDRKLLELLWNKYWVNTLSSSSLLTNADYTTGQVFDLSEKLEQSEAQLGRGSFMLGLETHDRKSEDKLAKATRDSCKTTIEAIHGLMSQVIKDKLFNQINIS
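Test system: Human Csn5 produced in HEK293T cells | Compound: 12.5 µM single point | Times: 90 min, room temperature | Signal: Fluorescence polarization readout | Read-out basis: % inhibition of substrate cleavage by Csn5 | Controls: no-enzyme wells high, enzyme-with-substrate wells low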
Rpn11 inh conf: confirmation of human proteasome Rpn11 inhibitors. purified human 26S proteasome, Ub4-pepOG fluorescence polarization; proteasome pretreated with epoxomicin. AID 602318. actives 29% (n = 1,900). inhibition, % at 20 µM. shares compounds with Rpn11 block
MMP-2 counter-1: blocks human MMP-2, flagging nonselective RPN11 hits; shares compounds with Rpn11 block; recombinant MMP-2, FRET peptide cleavage fluorescence; inhibition, % at 20 µM; actives 4% (n = 1,900); AID 602330;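 further: human MMP-2 activated beforehand with APMA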
Thrombin inh: thrombin (bovine) inhibition counter-screen; bovine thrombin cleavage of Ub4-pepOG, fluorescence polarization; shares compounds with Rpn11 block; actives 13% (n = 1,900); inhibition, % at 20 µM; AID 602333;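 active means mean inhibition at least 40% at 20 µM, or signal 3 deviations below plate average, so some actives read negative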;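 further: plate controls were thrombin with DMSO for no effect and buffer wells lacking thrombin for full effect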
CSN deneddyl val: Csn5 (human) deneddylation inhibition, single-concentration validation; shares compounds with CSN deneddyl inh; Csn5 deneddylation of SCF-Nedd8OG, fluorescence polarization, 90 min; inhibition, % at 16.6 µM; actives 62% (n = 540); AID 720654; in the data active means inhibition above about 50%;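 further: 0% = DMSO with enzyme and 100% = no enzyme wells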
MMP-2 counter-2: blocks human MMP-2 in a CSN deneddylation counter-screen | recombinant MMP-2, FRET substrate fluorescence, 60 min | actives 33% (n = 540) | shares compounds with CSN deneddyl inh | inhibition, % at 16.6 µM;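 active means corrected plate-normalized z-score of 5 or more, or -5 or less, or inhibition of 15% or more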;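 further: plate controls were DMSO wells with enzyme for no effect and buffer wells lacking MMP-2 for full effect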
Thrombin cntr: thrombin (bovine) inhibition, counter-screen for CSN hits | AID 720656 | bovine thrombin cleavage of Ub4-pepOG, fluorescence polarization | actives 49% (n = 540) | inhibition, % at 16.6 µM | shares compounds with CSN deneddyl inh;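 active means inhibition at or above a set limit, with a fluorescence interference ratio between 0.5 and a set maximum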
HNF4A confirm: change in binding of human HNF4 alpha to DNA, retest | shares compounds with HNF4A DNA FP | HNF4A-FITC DNA binding, fluorescence polarization, 1 h | activity change, % at 12.5 µM | actives 99% (n = 210) | AID 1224897; call rule not given here
Starred values were filed as active, the others as inactive; i = inactive; . = not tested or not shown; + = active, no number. Unless noted, no stated cut-off is given here; in the data, active means inhibition above about 40%; inactive means the rest.

SMILES	TPT1 inhibitor	Rpn11 block	CRFR2-BP antag	CRFBP-R2 agonist	HNF4A DNA FP	CSN deneddyl inh	Rpn11 inh conf	MMP-2 counter-1	Thrombin inh	CSN deneddyl val	MMP-2 counter-2	Thrombin cntr	others
Cc1cc(=O)oc2cc(OCC(=O)c3ccc4c(c3)NC(=O)CO4)ccc12	-2	+	18	-5	161*	76*	3	-24	-6	.	.	.	HNF4A confirm=46*
O=C(c1ccc(Cl)c(S(=O)(=O)Nc2ccc(F)cc2)c1)N1CCN(c2ccccn2)CC1	0	i	-6	-2	4	2	.	.	.	.	.	.
C=CCN1C(=O)/C(=C2/Sc3ccc(OC)cc3N2C)SC1=Nc1cccc(O)c1	14	+	-3	4	47*	25	8	-32	-13	.	.	.	HNF4A confirm=70*
COc1ccc(-n2c(-c3ccc(C(C)(C)C)cc3)n[nH]c2=S)c(OC)c1	.	i	29	-3	-2	-4	.	.	.	.	.	.
O=S(=O)([N-]c1nc2ccccc2nc1-[n+]1ccccc1)c1ccccc1	5	i	10	1	0	-6	.	.	.	.	.	.
CCN(c1ccccc1)S(=O)(=O)c1ccc(Cl)c(C(=O)OCC(=O)c2[nH]c(C)c(C(C)=O)c2C)c1	0	i	39	0	-2	-1	.	.	.	.	.	.
COc1cccc(Nc2ccc(C(=O)O)cc2N)c1	0	i	6	0	3	7	.	.	.	.	.	.
COc1cc(OC)cc(C(=O)NNC(=O)Cc2ccc(OC)c(S(=O)(=O)N3CCOCC3)c2)c1	0	i	-5	0	4	0	.	.	.	.	.	.
O=C(N/N=C/c1cccnc1)c1ccc(NC(=O)c2cccc(Cl)c2)cc1	-1	+	3	0	108*	108*	44*	-8	-15	.	.	.	HNF4A confirm=152*
CCOC(=O)c1sc2nc3c(SCCC(=O)O)cc(C(=O)c4cc(OC)ccc4O)cn3c(=O)c2c1C	.	+	10	0	-1	104*	80*	31	8	87*	14	2
CC(C)C(=O)Nc1nnc(CCc2nnc(NC(=O)C(C)C)s2)s1	1	i	-10	0	3	0	.	.	.	.	.	.
O=C(Nc1ccc(Cl)cc1)N1CCN(c2ccccc2)CC1	-3	i	4	0	-1	0	.	.	.	.	.	.
Cc1ccccc1-n1c(=O)c2c(n3cnnc13)-c1ccccc1CC21CCCCC1	1	i	-18	0	-4	5	.	.	.	.	.	.
CCN1/C(=C/c2ccc3cc(C)ccc3[n+]2CC)Sc2cc(C)c(C)cc21	.	+	-155	184*	107*	50*	75*	-63	146*	29	7	43
O=C(NN1C(=O)/C(=C\c2cccnc2)SC1=S)C(c1ccccc1)c1ccccc1	-1	i	-37	0	1	-7	.	.	.	.	.	.
CN(C)c1ccc(C=c2c3cc(O)ccc3n3c2cc(-c2ccccc2)[n+]3C)cc1	.	+	14	-5	161	138*	177*	109*	155*	-60	100*	68*
CCc1ccc(C(=O)COC(=O)CNC(=O)Cc2ccccc2)cc1	-3	i	-30	-15	0	-4	.	.	.	.	.	.
CCN(CC)CCOC(=O)c1ccc(N/C=C(/C#N)c2nc(-c3ccc4c(c3)OCO4)cs2)cc1	6	+	-3	0	292*	137*	153*	-152	71*	-48	-5	11
CCS(=O)(=O)C1=NN2C(=N)/C(=C\c3ccc(SCc4ccco4)o3)C(=O)N=C2S1	.	+	-16	20	32	116*	122*	11	49*	-5	14	54*
COc1cc2sc3cc(NCC[C@@H]4CCCN4C)ccc3c(=O)c2cc1OC	.	+	1	-2	21	36*	-4	17	1	109*	8	-15
COc1ccc(-c2cc(C(=O)OCc3ccccn3)c3ccccc3n2)cc1	2	i	2	2	-1	-6	.	.	.	.	.	.
COc1ccccc1-n1cnc2c(c1=O)c1nc3ccccc3nc1n2-c1ccc(C)c(C)c1	.	+	-9	2	23	88*	24	-23	0	124*	9	2
CCN(CC)CCOC(=O)c1ccc(N/C=C(/C#N)c2nc(-c3cc4ccccc4oc3=O)cs2)cc1	.	+	-8	10	161	119*	52*	i	60*	-62	-267*	21*
O=C(CSc1nc2ccccc2o1)Nc1nc2c(s1)CCCC2	.	+	-7	4	55*	17	49*	-21	33	.	.	.	HNF4A confirm=48*
CSc1nc2ccc3nc(NC(=O)c4cccs4)sc3c2s1	0	+	-5	0	62*	44*	14	-25	-8	.	.	.	HNF4A confirm=40*
Cc1nnc2sc(-c3ccc(NC(=O)c4ccc(-c5ccc(Cl)cc5Cl)o4)cc3)nn12	1	+	-2	-1	103*	32	19	-41	44*	.	.	.	HNF4A confirm=46*
O=C(CCSc1ccccc1)Nc1nccs1	-1	i	-21	-1	2	-2	.	.	.	.	.	.
Cc1ccc(NS(=O)(=O)c2c(C(=O)N3CCOCC3)c(C)n(C)c2C)cc1	0	i	-13	0	-1	-4	.	.	.	.	.	.
